Measurements taken from ChEMBL document CHEMBL4825662 (J Med Chem, 2021).
Converted amounts (≈) assume the structure as drawn. One block for each compound: values may come before it.

Key:
Human orthopneumovirus [1] = assay: Antiviral activity against Respiratory syncytial virus A2 infected in African green monkey Vero cells by Plaque reduction assay; format: functional, organism-based
[2] = Cytotoxicity against African green monkey Vero cells by MTT assay; format: cell-based; conditions: chlorocebus sabaeus
Method in brief: (§1)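 Viability was assessed by MTT after culture with compound at 0.01 nM to 100 μM, run in parallel with plaque reduction assays. Values are the average of at least two testing occasions.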

Human orthopneumovirus [3] = assay: Antiviral activity against Respiratory syncytial virus A2 infected in human Hep2 cells by Plaque reduction assay; format: functional, organism-based; conditions: A2, HEp-2
Method in brief: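 Hep2 cells were infected with RSV strain A2 in the presence of compound. Plaques were detected by immunostaining after 48 h. Values are the average of at least two testing occasions.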

[4] = Cytotoxicity against human Hep2 cells; format: cell-based; conditions: HEp-2 cells
Method in brief: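 Hep2 cells were cultured in parallel with the plaque assays at compound concentrations of 0.01 nM to 100 μM. Viability was read by MTT, CellTox green or CellTiter-Glo.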

Fusion glycoprotein F0 = Fusion glycoprotein F0 (Human respiratory syncytial virus A (strain A2), UniProt P03420); assay: Inhibition of Respiratory syncytial virus fusion protein
Chain of Fusion glycoprotein F0 (P03420 26-109 limits assumed): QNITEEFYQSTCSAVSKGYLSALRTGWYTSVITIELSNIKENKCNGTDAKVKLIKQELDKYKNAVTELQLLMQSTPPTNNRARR
Chain of Fusion glycoprotein F0 (P03420 137-574 limits assumed): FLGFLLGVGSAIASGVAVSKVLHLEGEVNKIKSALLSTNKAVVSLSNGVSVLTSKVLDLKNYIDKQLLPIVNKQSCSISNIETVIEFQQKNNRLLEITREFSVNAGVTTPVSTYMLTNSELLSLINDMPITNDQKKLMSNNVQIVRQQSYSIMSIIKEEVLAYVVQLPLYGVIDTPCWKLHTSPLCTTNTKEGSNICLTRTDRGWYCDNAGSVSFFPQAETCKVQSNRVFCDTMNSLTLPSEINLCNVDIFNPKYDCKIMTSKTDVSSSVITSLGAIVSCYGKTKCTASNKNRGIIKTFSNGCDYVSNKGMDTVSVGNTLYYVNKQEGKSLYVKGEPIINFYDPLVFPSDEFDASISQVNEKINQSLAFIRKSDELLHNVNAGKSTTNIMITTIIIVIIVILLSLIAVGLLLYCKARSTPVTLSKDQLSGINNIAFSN
Method in brief: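 293T cells cotransfected with codon-optimized RSV A2 F plasmid and a GAL4-responsive luciferase reporter, mixed after 24 h with a second 293T population expressing GAL4-NF-κB transactivator. Threefold serial compound dilutions present during mixing; F-mediated fusion read as luciferase after 24 h. IC₅₀ averaged over at least two testing occasions.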

Human orthopneumovirus [5] = assay: Antiviral activity against Respiratory syncytial virus A2 by Plaque reduction assay; format: functional, organism-based
Method in brief: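 Vero cells were infected with RSV A2 for 48 h with compound at 0.01 nM to 100 μM. Plaques were detected by immunostaining. Values are the average of at least two testing occasions.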

[6] = Intrinsic clearance in Sprague-Dawley rat liver microsomes preincubated followed by NADPH addition and measured up to 45 mins by LC-MS/MS analysis; format: ADME, Microsome
[7] = Intrinsic clearance in Beagle dog liver microsomes preincubated followed by NADPH addition and measured up to 45 mins by LC-MS/MS analysis; format: ADME, Canis lupus familiaris, Microsome
[8] = Intrinsic clearance in human liver microsomes preincubated followed by NADPH addition and measured up to 45 mins by LC-MS/MS analysis; format: ADME, Microsome
[9] = Apparent permeability across basolateral side to apical side in MDCK-MDR1 cells at 10 uM measured at 60 mins by LC-MS/MS analysis; format: ADME, cell-based, Canis lupus familiaris; conditions: dog
[10] = Apparent permeability of compound in wild type MDCK at 10 uM incubated for 1 hr by LC-MS/MS assay; format: ADME, Canis lupus familiaris; conditions: dog
[11] = Protein binding in rat plasma assessed as unbound fraction at 5 uM by LC-MS/MS analysis based equilibrium dialysis method; format: ADME, cell-free
[12] = Protein binding in dog plasma assessed as unbound fraction at 5 uM by LC-MS/MS analysis based equilibrium dialysis method; format: ADME, cell-free, Canis lupus familiaris
[13] = Protein binding in human plasma assessed as unbound fraction at 5 uM by LC-MS/MS analysis based equilibrium dialysis method; format: ADME, cell-free
[14] = Thermodynamic solubility in PBS at 1 to 100 uM at pH 7.4 by HPLC-UV method; format: physicochemical; conditions: dose 1-100 µM, read-out: Therm_solubility
[15] = Apparent permeability across apical to basolateral side in MDCK-MDR1 cells at 10 uM measured at 60 mins by LC-MS/MS analysis; format: ADME, cell-based, Canis lupus familiaris; conditions: dog, MDCK-MDR1
[16] = Efflux ratio of apparent permeability in MDCK-MDR1 cells at 10 uM measured at 60 mins by LC-MS/MS analysis; format: ADME, cell-based, Canis lupus familiaris; conditions: dog, MDCK-MDR1
[17] = Cytotoxicity against human HepG2 cells by MTT assay; format: cell-based; method in brief: as §1
Human orthopneumovirus [18] = assay: Antiviral activity against Respiratory syncytial virus A2 infected in human Huh7 cells by Plaque reduction assay; format: functional, organism-based; conditions: A2, Huh-7
Method in brief: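 Huh-7 cells were infected with RSV strain A2 in the presence of compound. Values are the average of at least two testing occasions.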

EC50 (Human orthopneumovirus [1]): 17.9 nM
Compound: O=C1N(Cc2nc3ccccc3n2CCCC(F)(F)F)c2cc(F)ccc2C12CC2
CC50 [2]: > 25000 nM

EC50 (Human orthopneumovirus [3]): 13.7 nM
Compound: NC(=O)c1ccc2c(c1)nc(CN1C(=O)C3(CC3)c3ccc(F)cc31)n2CCCC(F)(F)F
CC50 [4]: > 20000 nM

Compound: CC(=O)N1CC2(C1)C(=O)N(Cc1nc3cc(CN)ccc3n1CCC(C)C)c1ccccc12
IC50 (Fusion glycoprotein F0): 1.1 nM
EC50 (Human orthopneumovirus [5]): 2.2 nM

EC50 (Human orthopneumovirus [1]): 580 nM
Compound: CC(C)CCn1c(CN2C(=O)C3(CCCC3)c3ccccc32)nc2cc(CN)ccc21
CC50 [2]: 9940 nM

EC50 (Human orthopneumovirus [1]): 14000 nM
Compound: CC(C)CCn1c(CN2C(=O)C3(CCCC3)Cc3ccccc32)nc2cc(CN)ccc21
CC50 [2]: 11500 nM

EC50 (Human orthopneumovirus [1]): 25.4 nM
Compound: CC(C)CCn1c(CN2C(=O)C3(CC3)c3cc(Cl)ccc32)nc2cc(CN)ccc21
CC50 [2]: 710 nM

EC50 (Human orthopneumovirus [3]): 0.5 nM
Compound: N=C(N)c1ccc2c(c1)nc(CN1C(=O)C3(CC3)c3ccc(F)cc31)n2CCCC(F)(F)F
CC50 [4]: > 20000 nM

EC50 (Human orthopneumovirus [1]): 6.7 nM
Compound: CC(C)CCn1c(CN2C(=O)C3(CC3)c3ccc(Cl)cc32)nc2cc(CN)ccc21
CC50 [2]: 4500 nM

EC50 (Human orthopneumovirus [1]): 5.4 nM
Microsomal intrinsic clearance [6]: 71.3 µL/min
intrinsic clearance [7]: 328 µL/min
intrinsic clearance (CLint) [8]: 177 µL/min
Papp B→A at 1 h, 10 µM [9]: 0.14 ×10⁻⁶ cm/s
Compound: O=C1N(Cc2nc3cc(Cl)ccc3n2CCCC(F)(F)F)c2cc(F)ccc2C12CC2
CC50 [2]: > 25000 nM

EC50 (Human orthopneumovirus [1]): 4.2 nM
Papp at 1 h, 10 µM [10]: 7.3 ×10⁻⁶ cm/s
fraction unbound at 5 µM [11]: 0.19
fraction unbound at 5 µM [12]: 0.15
fraction unbound at 5 µM [13]: 0.11
Microsomal intrinsic clearance [6]: < 29 µL/min
intrinsic clearance [7]: < 29 µL/min
intrinsic clearance (CLint) [8]: 344 µL/min
Compound: CC(C)CCn1c(CN2C(=O)C3(CC3)c3cc(F)ccc32)nc2cc(CN)ccc21
CC50 [2]: 7600 nM

EC50 (Human orthopneumovirus [1]): 1700 nM
Compound: CC(C)CCn1c(CN2C(=O)C3(CC3)Oc3ccccc32)nc2cc(CN)ccc21
CC50 [2]: 22700 nM

Microsomal intrinsic clearance [6]: 3.63 µL/min
intrinsic clearance [7]: 5.34 µL/min
intrinsic clearance (CLint) [8]: 3.78 µL/min
solubility thermodynamic [14]: 2600 µM (≈ 1180 µg/mL)
Papp A→B at 1 h, 10 µM [15]: 0.24 ×10⁻⁶ cm/s
Papp B→A at 1 h, 10 µM [9]: 0.79 ×10⁻⁶ cm/s
efflux ratio at 1 h, 10 µM [16]: 3.26
EC50 (Human orthopneumovirus [18]): 5.7 nM
Compound: CS(=O)(=O)CCCn1c(CN2C(=O)C3(CC3)c3ccc(F)cc32)nc2cc(CN)ccc21
CC50 [17]: > 25000 nM

EC50 (Human orthopneumovirus [1]): 3640 nM
Compound: CS(=O)(=O)c1ccc2c(c1)nc(CN1C(=O)C3(CC3)c3ccc(F)cc31)n2CCCC(F)(F)F
CC50 [17]: > 25000 nM

EC50 (Human orthopneumovirus [1]): 240 nM
Compound: CC(C)CCn1c(CN2C(=O)C3(CCC3)c3ccccc32)nc2cc(CN)ccc21
CC50 [2]: 13800 nM
